Assay results gathered from unrelated publications.
Each line is one published result; the experiments were not run side by side. pEC50, pIC50: −log10 of the molar value.
Cell line: OVCAR-3
Observed: cell growth or viability

Compound	assay	setting	measurement	value
COc1ccc(-c2ccc(-c3ccc(C(=N)N)nc3)s2)cc1Cl	SRB	–	GI50	1830 nM
Cc1cc(C)n(C(=S)[S][Au][PH](CCCCCC[PH]([Au][S]C(=S)n2nc(C)cc2C)(c2ccccc2)c2ccccc2)(c2ccccc2)c2ccccc2)n1	–	–	GI50	648 nM
CSc1ccc(/C=C2\C=C(CC(=O)NS(=O)(=O)C(F)(F)F)c3cc(F)ccc32)cc1	WST-1	48 h	pEC50	~3.80
O=C1CCC2(Oc3cccc4cccc(c34)O2)c2c(O)ccc(O)c21	resazurin	72 h	pIC50	< 4.60
C[C@]12CC[C@@H]3c4ccc(O)cc4CC[C@H]3[C@@H]1CC[C@@H]2O	ATP luminescence	72 h	pEC50	4.56
COc1ccc(C(=O)/C=C/c2ccccc2Cl)cc1S(N)(=O)=O	SRB	10 µM	inhibition	9%
Cc1ccc(C)c(COc2cc(NC(=O)c3ccc4c(c3)OCO4)ccc2N(C)S(C)(=O)=O)c1	SRB	48 h	GI50	39.6 nM
COc1ccc(C(=O)/C=C/c2cccnc2)cc1S(N)(=O)=O	SRB	48 h	GI50	10200 nM
C[C@H]1O[C@@H](n2cc(F)c(=O)[nH]c2=O)[C@H](O)[C@@H]1O	CCK-8	48 h	pIC50	< 4.30
COc1ccc(C(=O)/C=C/c2cccc(Cl)c2Cl)cc1S(N)(=O)=O	SRB	10 µM	inhibition	156%
CC(C)C(=O)Nc1ccc([N+](=O)[O-])c(C(F)(F)F)c1	CCK-8	48 h	pIC50	4.47
CC/C(=C(\c1ccccc1)c1ccc(OCCN(C)C)cc1)c1ccccc1	ATP luminescence	72 h	EC90	42900 nM
COc1cccc(Oc2ccccc2NC(=O)CNC(=O)c2cccc3ccccc23)c1	SRB	48 h	GI50	100 nM
COc1ccc(-c2ccc(-c3ccc(C(=N)N)nc3)s2)cc1	SRB	–	GI50	1820 nM
COc1cc(OC)c(/C=C/S(=O)(=O)Nc2ccc(OC)c(N)c2)c(OC)c1	trypan blue	96 h	pIC50	8.40
CC(C)c1cc(-c2n[nH]c(=O)n2-c2ccc3c(ccn3C)c2)c(O)cc1O	imaging	24 h	pIC50	6.55
